# ChEMBL document CHEMBL1123045, “Synthesis of high specific activity [75Br]- and [77Br]bromperidol and tissue distribution studies in the rat” (J Med Chem, 1985)
# Columns and labels:
# Rattus norvegicus [1] = assay: Distribution in rat kidney, 2 hr after intravenous administration, injected dose/gm; assay type: ADME, organism-based; settings: in vivo
# How it was run: (§1)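 [77Br]Bromperidol at high specific activity (50-100 µCi in 0.1 mL 0.9% NaCl, pH 3) given into the femoral vein of 300-320-g female Sprague-Dawley rats under light ether anesthesia. At each time point, groups of five were decapitated after cardiac-puncture blood sampling. Organs were dissected, blotted, weighed and gamma-counted against an injectate standard. Values are % injected dose/g, mean ± SD, n=5.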
# Rattus norvegicus [2] = assay: Distribution in rat intestine 8 hr after intravenous administration, injected dose/gm; assay type: ADME, organism-based; settings: in vivo; how it was run: as §1
# Rattus norvegicus [3] = assay: Distribution in rat heart 2 hr after intravenous administration, injected dose/gm; assay type: ADME, organism-based; settings: in vivo; how it was run: as §1
# Rattus norvegicus [4] = assay: Distribution in rat muscle 15 min after intravenous administration, injected dose/gm; assay type: ADME, organism-based, Muscle tissue; settings: in vivo, 0.25 h
# How it was run: (§2)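 Female Sprague-Dawley rats (300-320 g) under light ether anesthesia received a single injection of [77Br]-labeled tracer (50-100 µCi in 0.1 mL 0.9% NaCl, pH 3) into the femoral vein. Groups of five were decapitated at set times after a cardiac-puncture blood sample. Organs were dissected, blotted and weighed, and counted in a NaI(Tl) well γ-counter. Values are %ID/g against an injectate standard, mean ± SD (n=5).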
# Rattus norvegicus [5] = assay: Distribution in rat lungs 5 min after intravenous administration, injected dose/gm; assay type: ADME, organism-based, Lung; settings: in vivo; how it was run: as §2
# Rattus norvegicus [6] = assay: Distribution in rat kidney, 15 min after intravenous administration, injected dose/gm; assay type: ADME, organism-based; settings: in vivo, 0.25 h; how it was run: as §1
# Rattus norvegicus [7] = assay: Distribution in rat lungs 4 hr after intravenous administration, injected dose/gm; assay type: ADME, organism-based, Lung; settings: in vivo; how it was run: as §2
# Rattus norvegicus [8] = assay: Distribution in rat lungs 1 hr after intravenous administration, injected dose/gm; assay type: ADME, organism-based, Lung; settings: in vivo; how it was run: as §2
# Rattus norvegicus [9] = assay: Distribution in rat heart 1 hr after intravenous administration, injected dose/gm; assay type: ADME, organism-based; settings: in vivo; how it was run: as §1
# Rattus norvegicus [10] = assay: Distribution in rat intestine 30 min after intravenous administration, injected dose/gm; assay type: ADME, organism-based; settings: in vivo, 0.5 h; how it was run: as §1
# Rattus norvegicus [11] = assay: Distribution in rat muscle 6 hr after intravenous administration, injected dose/gm; assay type: ADME, organism-based, Muscle tissue; settings: in vivo; how it was run: as §2
# Rattus norvegicus [12] = assay: Distribution in blood of rat, 4 hr after intravenous administration, injected dose/gm; assay type: ADME, organism-based; settings: in vivo; how it was run: as §1
# Rattus norvegicus [13] = assay: Distribution in rat fat 1 hr after intravenous administration, injected dose/gm; assay type: ADME, organism-based, Adipose tissue; settings: in vivo; how it was run: as §1
# Rattus norvegicus [14] = assay: Distribution in rat intestine 6 hr after intravenous administration, injected dose/gm; assay type: ADME, organism-based; settings: in vivo; how it was run: as §1
# Rattus norvegicus [15] = assay: Distribution in rat spleen 15 min after intravenous administration, injected dose/gm; assay type: ADME, organism-based; settings: in vivo, 0.25 h; how it was run: as §2
# Rattus norvegicus [16] = assay: Distribution in rat fat 8 hr after intravenous administration, injected dose/gm; assay type: ADME, organism-based, Adipose tissue; settings: in vivo; how it was run: as §1
# Rattus norvegicus [17] = assay: Distribution in rat kidney, 4 hr after intravenous administration, injected dose/gm; assay type: ADME, organism-based; settings: in vivo; how it was run: as §1
# Rattus norvegicus [18] = assay: Distribution in rat kidney, 1 hr after intravenous administration, injected dose/gm; assay type: ADME, organism-based; settings: in vivo; how it was run: as §1
# Rattus norvegicus [19] = assay: Distribution in rat muscle 1 hr after intravenous administration, injected dose/gm; assay type: ADME, organism-based, Muscle tissue; settings: in vivo; how it was run: as §2
# Rattus norvegicus [20] = assay: Distribution in rat fat 6 hr after intravenous administration, injected dose/gm; assay type: ADME, organism-based, Adipose tissue; settings: in vivo; how it was run: as §1
# Rattus norvegicus [21] = assay: Distribution in rat lungs 6 hr after intravenous administration, injected dose/gm; assay type: ADME, organism-based, Lung; settings: in vivo; how it was run: as §2
# Rattus norvegicus [22] = assay: Distribution in blood of rat, 30 min after intravenous administration, injected dose/gm; assay type: ADME, organism-based; settings: in vivo, 0.5 h; how it was run: as §1
# Rattus norvegicus [23] = assay: Distribution in rat uterus 2 hr after intravenous administration, injected dose/gm; assay type: ADME, organism-based; settings: in vivo; how it was run: as §2
# Rattus norvegicus [24] = assay: Distribution in rat pancreas 8 hr after intravenous administration, injected dose/gm; assay type: ADME, organism-based; settings: in vivo; how it was run: as §2
# Rattus norvegicus [25] = assay: Distribution in rat fat 2 hr after intravenous administration, injected dose/gm; assay type: ADME, organism-based, Adipose tissue; settings: in vivo; how it was run: as §1
# Rattus norvegicus [26] = assay: Distribution in blood of rat, 15 min after intravenous administration, injected dose/gm; assay type: ADME, organism-based; settings: in vivo, 0.25 h; how it was run: as §1
# Rattus norvegicus [27] = assay: Distribution in rat heart 15 min after intravenous administration, injected dose/gm; assay type: ADME, organism-based; settings: in vivo, 0.25 h; how it was run: as §1
# Rattus norvegicus [28] = assay: Distribution in rat spleen 5 min after intravenous administration, injected dose/gm; assay type: ADME, organism-based; settings: in vivo; how it was run: as §2
# Rattus norvegicus [29] = assay: Distribution in rat lungs 30 min after intravenous administration, injected dose/gm; assay type: ADME, organism-based, Lung; settings: in vivo, 0.5 h; how it was run: as §2
# Rattus norvegicus [30] = assay: Distribution in rat lungs 8 hr after intravenous administration, injected dose/gm; assay type: ADME, organism-based, Lung; settings: in vivo; how it was run: as §2
# Rattus norvegicus [31] = assay: Distribution in rat uterus 30 min after intravenous administration, injected dose/gm; assay type: ADME, organism-based; settings: in vivo, 0.5 h; how it was run: as §2
# Rattus norvegicus [32] = assay: Distribution in rat skin 30 min after intravenous administration, injected dose/gm; assay type: ADME, organism-based; settings: in vivo, 0.5 h; how it was run: as §2
# Rattus norvegicus [33] = assay: Distribution in blood of rat 5 min after intravenous administration, injected dose/gm; assay type: ADME, organism-based; settings: in vivo; how it was run: as §1
# Rattus norvegicus [34] = assay: Distribution in rat intestine 1 hr after intravenous administration, injected dose/gm; assay type: ADME, organism-based; settings: in vivo; how it was run: as §1
# Rattus norvegicus [35] = assay: Distribution in rat muscle 2 hr after intravenous administration, injected dose/gm; assay type: ADME, organism-based, Muscle tissue; settings: in vivo; how it was run: as §2
# Rattus norvegicus [36] = assay: Distribution in rat uterus 6 hr after intravenous administration, injected dose/gm; assay type: ADME, organism-based; settings: in vivo; how it was run: as §2
# Rattus norvegicus [37] = assay: Distribution in rat pancreas 2 hr after intravenous administration, injected dose/gm; assay type: ADME, organism-based; settings: in vivo; how it was run: as §2
# Rattus norvegicus [38] = assay: Distribution in brain of rat, 15 min after intravenous administered, injected dose/gm; assay type: ADME, organism-based; settings: in vivo, 0.25 h; how it was run: as §1
# Rattus norvegicus [39] = assay: Distribution in rat uterus 5 min after intravenous administration, injected dose/gm; assay type: ADME, organism-based; settings: in vivo; how it was run: as §2
# Rattus norvegicus [40] = assay: Distribution in blood of rat, 6 hr after intravenous administration, injected dose/gm; assay type: ADME, organism-based; settings: in vivo; how it was run: as §1
# Rattus norvegicus [41] = assay: Distribution in rat skin 8 hr after intravenous administration, injected dose/gm; assay type: ADME, organism-based; settings: in vivo; how it was run: as §2
# Rattus norvegicus [42] = assay: Distribution in blood of rat, 2 hr after intravenous administration, injected dose/gm; assay type: ADME, organism-based; settings: in vivo; how it was run: as §1
# Rattus norvegicus [43] = assay: Distribution in rat intestine 15 min after intravenous administration, injected dose/gm; assay type: ADME, organism-based; settings: in vivo, 0.25 h; how it was run: as §1
# Rattus norvegicus [44] = assay: Distribution in rat pancreas 5 min after intravenous administration, injected dose/gm; assay type: ADME, organism-based; settings: in vivo; how it was run: as §2
# Rattus norvegicus [45] = assay: Distribution in rat liver 5 min after intravenous administration, injected dose/gm; assay type: ADME, organism-based; settings: in vivo; how it was run: as §2
# Rattus norvegicus [46] = assay: Distribution in rat skin 4 hr after intravenous administration, injected dose/gm; assay type: ADME, organism-based; settings: in vivo; how it was run: as §2
# Rattus norvegicus [47] = assay: Distribution in rat liver 2 hr after intravenous administration, injected dose/gm; assay type: ADME, organism-based; settings: in vivo; how it was run: as §1
# Rattus norvegicus [48] = assay: Distribution in rat pancreas 1 hr after intravenous administration, injected dose/gm; assay type: ADME, organism-based; settings: in vivo; how it was run: as §2
# Rattus norvegicus [49] = assay: Distribution in brain of rat, 4 hr after intravenous administered, injected dose/gm; assay type: ADME, organism-based; settings: in vivo; how it was run: as §1
# Rattus norvegicus [50] = assay: Distribution in rat spleen 2 hr after intravenous administration, injected dose/gm; assay type: ADME, organism-based; settings: in vivo; how it was run: as §2
smiles,measurement,setting,value
O=C(CCCN1CCC(O)(c2ccc(Br)cc2)CC1)c1ccc(F)cc1 [BROMPERIDOL],Distribution,Rattus norvegicus [1],2.93%
same,Distribution,Rattus norvegicus [2],0.85%
same,Distribution,Rattus norvegicus [3],0.46%
same,Distribution,Rattus norvegicus [4],0.32%
same,Distribution,Rattus norvegicus [5],13.6%
same,Distribution,Rattus norvegicus [6],4.69%
same,Distribution,Rattus norvegicus [7],1.59%
same,Distribution,Rattus norvegicus [8],4.19%
same,Distribution,Rattus norvegicus [9],0.55%
same,Distribution,Rattus norvegicus [10],0.83%
same,Distribution,Rattus norvegicus [11],0.13%
same,Distribution,Rattus norvegicus [12],0.06%
same,Distribution,Rattus norvegicus [13],0.22%
same,Distribution,Rattus norvegicus [14],0.98%
same,Distribution,Rattus norvegicus [15],3.29%
same,Distribution,Rattus norvegicus [16],0.18%
same,Distribution,Rattus norvegicus [17],1.95%
same,Distribution,Rattus norvegicus [18],4.11%
same,Distribution,Rattus norvegicus [19],0.18%
same,Distribution,Rattus norvegicus [20],0.19%
same,Distribution,Rattus norvegicus [21],1.24%
same,Distribution,Rattus norvegicus [22],0.08%
same,Distribution,Rattus norvegicus [23],1.07%
same,Distribution,Rattus norvegicus [24],2.05%
same,Distribution,Rattus norvegicus [25],0.18%
same,Distribution,Rattus norvegicus [26],0.11%
same,Distribution,Rattus norvegicus [27],1.37%
same,Distribution,Rattus norvegicus [28],3.02%
same,Distribution,Rattus norvegicus [29],5.8%
same,Distribution,Rattus norvegicus [30],1.14%
same,Distribution,Rattus norvegicus [31],3%
same,Distribution,Rattus norvegicus [32],0.2%
same,Distribution,Rattus norvegicus [33],0.12%
same,Distribution,Rattus norvegicus [34],0.89%
same,Distribution,Rattus norvegicus [35],0.15%
same,Distribution,Rattus norvegicus [36],1.2%
same,Distribution,Rattus norvegicus [37],3.76%
same,Distribution,Rattus norvegicus [38],3.04%
same,Distribution,Rattus norvegicus [39],1.91%
same,Distribution,Rattus norvegicus [40],0.03%
same,Distribution,Rattus norvegicus [41],0.14%
same,Distribution,Rattus norvegicus [42],0.05%
same,Distribution,Rattus norvegicus [43],0.91%
same,Distribution,Rattus norvegicus [44],3.16%
same,Distribution,Rattus norvegicus [45],1.03%
same,Distribution,Rattus norvegicus [46],0.14%
same,Distribution,Rattus norvegicus [47],3.16%
same,Distribution,Rattus norvegicus [48],4.23%
same,Distribution,Rattus norvegicus [49],1.61%
same,Distribution,Rattus norvegicus [50],2.69%
